# Bioassay records: PubChem, several laboratories
# Myeloid diff 2 = induction of myeloid progenitor differentiation, primary screen, cell-based, flow cytometry, MLPCN library; ER-HoxA9 myeloid progenitors, lysozyme-GFP differentiation; calls only at 10 µM; 360,000 tested, 1% active; AID 624256, 2012;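 active = normalized GFP-positive differentiation at or above the plate's own cutoff, the solvent-only control mean plus 3 SD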;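 note: cells exposed to compound for four days before flow analysis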
# Exocytosis inh = LAMP-1 surface exposure blockers, TALL-104 cells – cell-based, flow cytometry, MLPCN library, primary screen; TALL-104 LAMP-1 surface exposure; cells stimulated with thapsigargin and PMA; inhibition, % at 10 µM; 360,000 tested, 0.66% active;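 active = inhibition above about 55%, limit read from the data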
# Arrestin-AP2 inh = inhibitors of beta-arrestin/AP2 binding, primary screen, biochemical, GPCR trafficking, flow cytometry; beta-arrestin 1 C-terminal peptide binding to AP2 beta2-adaptin appendage (human); FITC-arrestin peptide / GST-AP2 beads; AP2 beta2 appendage carries R879A mutation; inhibition, % at 10 µM; 340,000 tested, 0.31% active; AID 504490, 2011;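 active = inhibition above a set limit, near 3 SD of compounds lacking own fluorescence, cut at about 54% in these data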
#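 Test system: GST-tagged AP2 beta2-adaptin appendage (R879A) on 4 µm glutathione beads; also added: fluorescein-tagged arrestin peptide at 50 nM final; timing: 12 min plus 1 h, RT; signal: flow cytometry, FL1 (488/535 nm); read-out: percent drop in bead-associated FITC signal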
# ABCB6 inh 2 = ABCB6 transporter inhibitors, primary screen, K562-ABCB6 cells, flow cytometry, MLPCN library | 360,000 tested, 0.19% active | ATP-binding cassette sub-family B member 6 (Homo sapiens), Q9NP58 | fluorescence ratio to DMSO, % at 10 µM | K562-ABCB6 porphyrin accumulation, 1 h; hits give low values;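 active = fluorescence ratio to DMSO below 75%, the collection mean minus 3 SD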;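 note: signal is porphyrin accumulated inside mitochondria; lower ratio means ABCB6 inhibition with less porphyrin fluorescence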
# ATG4B inhibitor = ATG4B protease inhibitors, primary screen, biochemical, fluorescence, uHTS; 340,000 tested, 0.51% active; Cysteine protease ATG4B (Homo sapiens), Q9Y4P1; ATG4B cleavage of LC3-PLA2, NBD-HPC fluorescence, 1 h; inhibition, % at 8.33 µM; in the data active = inhibition above about 40%
# NRP1-CendR mod = modulators of CendR peptide binding to NRP-1, primary screen, biochemical, fluorescence polarization, uHTS; 360,000 tested, 0.85% active; FAM-RPARPAR peptide binding to NRP-1; inhibition, % at 25 µM;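 active = inhibition or corrected inhibition above about 18%, plus a signal ratio from 0.5 to 1.5, limit read from the data, passing the limit was not always enough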
# ATG4B conf = ATG4B protease inhibitors, retest, confirmation, biochemical, fluorescence, single concentration. 320 tested, 92% active. shares compounds with ATG4B inhibitor. ATG4B protease fluorescent substrate cleavage assay. inhibition, % at 8.33 µM; in the data active = inhibition above about 39%
# PLA2 counter = PLA2 enzyme inhibition, counter-screen for ATG4B inhibitor project, biochemical, single concentration, uHTS hits; shares compounds with ATG4B inhibitor; 1,600 tested, 66% active; AID 588402, 2011; purified PLA2, NBD-C6-HPC fluorescence, 45 min; inhibition, % at 8.33 µM; in the data active = inhibition above about 50%
# Hits are given with their value; . = inactive; ? = inconclusive; / = not tested or not shown. An excerpt weighted towards active compounds, which were near 3.3% of everything screened.
SMILES,Myeloid diff 2,Exocytosis inh,Arrestin-AP2 inh,ABCB6 inh 2,ATG4B inhibitor,NRP1-CendR mod,PLA2 counter,others
NC(=O)c1ccc(C(F)(F)F)n(Cc2cccc(Cl)c2)c1=O,.,.,.,.,45,.,.,ATG4B conf=64
CC(C)Cn1nc(NC(=O)c2cccs2)c2cc3ccccc3nc21,.,.,.,.,.,.,/,
Cc1cccc(NC(=O)CCc2ccc(S(=O)(=O)NC3CCCCC3)cc2)c1,.,.,.,.,.,.,/,
CC(=O)N1CC(C)Sc2ccc(S(=O)(=O)NCc3ccccc3Cl)cc21 (centres undefined),.,.,.,.,.,.,/,
Cc1ccccc1NC(=O)c1ccc(NS(=O)(=O)c2cc(C(C)(C)C)cc(C)c2C)cc1,?,.,.,.,47,.,.,
C[C@@H]1CN([C@H](C)CO)C(=O)CCCn2cc(nn2)CO[C@H]1CN(C)S(=O)(=O)c1ccc(-n2cccn2)cc1,.,.,/,.,/,.,/,
CCOc1cc(C(N)=O)cc(Cl)c1OCc1ccccc1,.,.,.,.,49.0,.,70.7,
COc1ccc(-c2nnc(Nc3ccc(CC(N)=O)cc3)c3ccccc23)cc1,.,.,.,.,93,.,92,
CN(C)C(=O)c1cn(-c2ccccc2)nc1-c1cc2ccccc2oc1=O,.,.,.,.,.,.,/,
CCc1nnc(NS(=O)(=O)c2ccc(N/C=C\C(=O)c3ccc4ccccc4c3)cc2)s1,.,.,.,.,50,.,.,ATG4B conf=59
COc1ccc(O)c(CNn2c(-c3ccc(Br)cc3)nc3ccccc3c2=O)c1,.,.,.,.,.,.,/,
CC1(C)CCCN(C(=O)c2ccc3c(c2NCCO)C(=O)c2ccccc2C3=O)C1,.,.,.,.,68,28,63,
NC(=O)c1ccc(OCC(F)(F)C(F)(F)C(F)(F)C(F)(F)C(F)(F)C(F)F)cc1,.,.,.,.,90.7,.,92.0,
CCOC(=O)N/N=C/c1cn(CCCOc2ccc(C)cc2)c2ccccc12,.,.,.,.,41.1,.,.,
COC(=O)C1CCN(C(=O)COC(=O)C2CCN(S(=O)(=O)c3c(Cl)cccc3Cl)CC2)CC1,.,.,.,.,.,.,/,
CC(/C=C1\SC(=S)N(c2ccc(C(=O)O)cc2)C1=O)=C\c1ccccc1,.,.,.,.,52,.,.,ATG4B conf=44
Cc1ccccc1NC(=O)CN1C(=O)S/C(=C\c2ccc(-c3cc(C(=O)O)ccc3C)o2)C1=O,.,.,.,.,42,.,.,ATG4B conf=55
CCOC(=O)C1=C(COC(=O)/C=C/c2ccc(OC)cc2OC)NC(=O)NC1C (centres undefined),.,.,.,.,.,.,/,
O=C(Nc1ccc(N2CCOCC2)cc1)c1csc([C@H]2C[C@H](O)[C@@H](CO)O2)n1,.,.,/,.,/,.,/,
CCOc1ccc2nc3cc(N=Nc4ccc(N)nc4N)ccc3c(N)c2c1,.,.,/,.,54.2,50.1,68.8,
CCN(Cc1ccccc1)c1ccc(N=Nc2nn(C)c(C)c2[N+](=O)[O-])cc1,.,.,.,.,53,.,.,
O=C(CCn1cnnn1)N1CCCC(Nc2ccc(F)c(F)c2)C1 (centres undefined),.,.,.,.,.,.,/,
CC(C)(C)c1ccc(C(=O)N2CCC(C(=O)NC3CCCCCC3)CC2)cc1,.,.,.,.,.,.,/,
O=C(Oc1c(-c2ccccc2)c(=O)n2c3c(cccc13)CC2)c1ccccc1,.,.,.,.,70.3,.,64.5,
O=C(CSCc1cccc(Cl)c1)Nc1ccccc1-c1ccccc1,.,.,.,.,47,.,51,
SMILES,Myeloid diff 2,Exocytosis inh,Arrestin-AP2 inh,ABCB6 inh 2,ATG4B inhibitor,NRP1-CendR mod,PLA2 counter,others
O=C(Nc1nc(-c2ccccc2)cs1)c1ccccc1NS(=O)(=O)c1ccc(F)cc1,.,.,.,.,53.6,.,62.4,
COC(=O)c1cc(-c2ccc(C)o2)nc2ccccc12,.,.,.,.,.,.,/,
CCOC(=O)C(Cc1cc(C(C)=O)ccc1OCC)C(=O)OCC,.,.,.,.,.,.,/,
CCc1ccc(Oc2nnnn2-c2ccc(C(N)=O)cc2)cc1,.,.,.,.,59.6,.,90.9,
COc1ccc(Cl)cc1CN1C(=O)C(Cc2ccccc2)ON=C1C (centres undefined),.,.,/,.,/,.,/,
CC1(NC(=O)NCc2ccco2)CCS(=O)(=O)C1 (centres undefined),.,.,.,.,.,.,/,
S=C(NCc1ccco1)NC1CCCc2ccccc21 (centres undefined),.,.,.,.,63,.,.,
COc1cc(OC)cc(-c2c(C#Cc3ccsc3)c3cc(-c4cc(F)cc(F)c4)ccc3n2C)c1,.,.,.,.,.,.,/,
CCOC(=O)c1cnn(-c2ccccn2)c1N,.,.,.,.,.,.,/,
Cc1cc(Nc2ccc(Cl)cc2)n(-c2cccc(Cl)c2)n1,.,.,.,.,41,.,63,
CCOC(=O)N/N=C/c1cn(CCCOc2ccccc2)c2ccccc12,.,.,.,.,.,.,/,
CC(C)c1ccc(NC2CCCN(C(=O)c3cnn(C(C)C)c3)C2)cc1 (centres undefined),.,.,.,.,45,.,.,ATG4B conf=53
COCC1CCCCN1C(=O)C1CCN(c2nc(-c3ccccc3)nc3c2CCC3)CC1 (centres undefined),.,.,.,.,.,.,/,
c1ccc(-c2ccc(-c3cnc4n3CCCCC4)cc2)cc1,.,.,.,.,52,.,59,
Cc1ccc(S(=O)(=O)NCc2ccc(C(=O)NCCc3ccc(S(N)(=O)=O)cc3)cc2)cc1,.,.,.,.,.,.,/,
CCOc1ccc(C2=CS/C(=C(\C#N)c3nnc4n3CCCCC4)N2CC)cc1,.,.,.,.,48,.,.,ATG4B conf=72
CN1C(=S)SC(N(O)C(=O)Nc2ccc(Cl)c(Cl)c2)C1(C)C (centres undefined),.,.,.,.,.,.,/,
Cc1ccc(N(CC(=O)NC2CCCC2)C(=O)CCC(=O)Nc2nccs2)c(C)c1,.,.,.,.,.,.,/,
